Experimental data taken from the EternaBench riboswitch data.

System: MS2 coat protein
Test: apparent Kd, MS2 coat protein; higher = weaker binding; RNA-MaP array; FMN 200 µM where present
How it was run: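 Stalled E. coli RNA polymerase transcribed the designs on Illumina sequencing-chip clusters. SNAP-549-labelled MS2 coat protein was titrated from 0.7 or 1.5 nM, doubling to 3 µM, without and then with constant ligand, in 100 mM Tris-HCl pH 7.5, 80 mM KCl, 4 mM MgCl2, BSA, DTT, yeast tRNA and Tween-20. Per-cluster binding curves were fitted to green signal normalised to red-channel RNA signal and control-cluster median Fmax. The apparent Kd is the median of the filtered fits.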

[1] = designed as: OFF switch for flavin mononucleotide, no ligand
[2] = ligand present: flavin mononucleotide, designed as: OFF switch for flavin mononucleotide
[3] = designed as: ON switch for flavin mononucleotide, no ligand
[4] = ligand present: flavin mononucleotide, designed as: ON switch for flavin mononucleotide

Sequence	apparent Kd [1]	apparent Kd [2]	apparent Kd [3]	apparent Kd [4]
GGCCUGUGAGGAUAUUAGUAGUAGUCAGAAUAGACUAUUACUGAGAAGGUACAUGAGGAUCACCCAUGUUGGCC	19.4 nM	15.9 nM	–	–
CAAUUUAUAACAGGAUAUGUAAUACAAUAGUAAAUAGAAGGGUUUUAUACAUGAGGAUCACCCAUGUCAUGUGUCAUAAUUACC	36.4 nM	29.5 nM	–	–
GCACCUUUAUUUGAACCGAUACGAACAUGAGGAUCACCCAUGUAGGAUAUGCUUAAAGUUGUGUUGCAGAAGGACAUUUAGUGC	8.76 nM	8.31 nM	–	–
AUAAAACAUGAGGAUCACCCAUGUCAACAAAGUCGAGGAUAUGGGCAAAGAAAAUAAGAACCAGAAGGCGAAUAAU	–	–	260 nM	45 nM
UACAAUCUAUCUGAGGAUAUCAUGAAAAAAACAUGAGGAUCACCCAUGUGCAGGAAAACUGCAUAUGAGAAGGCAGAUAGAUUGC	–	–	671 nM	29.3 nM
GUCAGCUCGUGAGGAUAUACAACACUGCUUCCGCAGUGUAUUAAGAUCACAUGAGGAUCACCCAUGUAGAAGGCACGAGCUGAU	13.7 nM	222 nM	–	–
AUCAGCUAGUCAGGAUAUACGUCACUGCGUCAGCAGUGUGGUAAGAUCACAUGAGGAUCACCCAUGUAGAAGGGACGAGCUGAU	14.2 nM	295 nM	–	–
CCGAGGCGAGGAUAUAUGAAGGACACAACAUUUAGGGUAAGACAUGAGGAUCACCCAUGUAGAAGGCGCGACGC	63.4 nM	55.8 nM	–	–
CUGUGUUGCGGGCAGGAUAUGUAUUGGAGUACAUGAGGAUCACCCAUGUGCGGGUGUUUCACCCGACAGAAGGGCCAAUCGCGAC	–	–	128 nM	24.5 nM
UAAACGUUCUAGAAGGUGCAUUUGUUAAACAAGCAAGGAUAUAGACAUGAGGAUCACCCAUGUCUAUUAGACAUCGGCCUACUU	5.75 nM	5.39 nM	–	–
AAAAGGCUAGGAUAUACAUGAGGAUCACCCAUGUGUACUGGACAUGCGGUAUGCGUAUGUAGAAGGAGUAUAAA	14.4 nM	21.6 nM	–	–
GGAUCGAGUGUGAGGAUAUGCUGGUCCUUGGAUCAGCAGAAGGCACAUGAGGAUCACCCAUGUGUUCCCGAUCC	43.6 nM	626 nM	–	–
AUUUAAAUGUCAGGAUAUGUCGGUAUAUACUCGGUAGAAGGGAUAAUUAUACUCAAGUACAUGAGGAUCACCCAUGUUAAAUCA	–	–	21.1 nM	14 nM
GGAAAUCAUGUAGGAUAUGCAUGGCGAAGCUACGCAGAAGGACAUGAGGAUCACCCAUGUGCUAGCUACCGAGUUCGGUGGCAA	90.8 nM	211 nM	–	–
AAUUGGAUGCAGAAGGCAUGGACGACUCGUCACAUUAACAUGAGGAUCACCCAUGUGAAAACACAUGAGGAUAUGCAUCCUAAA	–	–	17.5 nM	6.41 nM
UUAAUUAUACAAGGAUAUCUAUUGUAGUUUCGACUUACAUGAGGAUCACCCAUGUUAAUAUGUUUAGAGAAGGUGUAUUUUCAG	–	–	98.3 nM	61.1 nM
GCAUGCUAUGUCAGGAUAUACCUCUGGAUACAUAGGUAGAAGGGACAUGAGGAUCACCCAUGUCCUAAACAUGC	12.2 nM	13.4 nM	–	–
AUAUUUAUAUAUUUGGCAAGAAUCAGAAGGCGUUACAUGAGGAUCACCCAUGUUUUGUAUAGUAACGAGGAUAUGAUAUGGAAA	18.8 nM	14.2 nM	–	–
CGUUCAGAGAACGAUACGAAUGGACAUGAGGAUCACCCAUGUAGAAGGACAACGGAAUAAACGUUGUAGGAUAUACAUUUAGUG	53.7 nM	134 nM	–	–
CCUGGUUGGUAAGGAUAUCCUACACUAUUCUGACCCGUGCAAGCUACAUGAGGAUCACCCAUGUGGGAGAAGGUGCGUCAACGU	12.8 nM	12 nM	–	–
AUUUAAUUUAAUAAGAUCACAUGAGGAUCACCCAUGUAUAUAUAGGAUAUCAGCUCGAUUAGAGCUGAGAAGGAUAUAUACUAU	383 nM	322 nM	–	–

Sequence	apparent Kd [1]	apparent Kd [2]	apparent Kd [3]	apparent Kd [4]
CAAUUUAUAGCAGGAUAUACAAUACAAUGAUUAGUAGAAGGGUUUAAUACAUGAGGAUCACCCAUGUCAUGUGUCAUAAUAACC	31.2 nM	23.5 nM	–	–
UGCGAACAGGCUAACAUGAGGAUCACCCAUGUGGACUCAUGGUAGGAUAUCGGGAAGGAGGAAACCGAGAAGGGCCGGUGAGCU	–	–	217 nM	150 nM
UUUUUACAUGAGGAUCACCCAUGUGAGGAUAUGGUUUCGCUGGCCGUAGCCAGUGGAACCAGAAGGCGCGUGAU	95 nM	136 nM	–	–
CGGGCGGGAGGAUAUGCGUGGUUUGUUCUCGUUUGGUGUCUACAUGAGGAUCACCCAUGUAGAAGGCUUGUUUG	13.6 nM	15.8 nM	–	–
UACCUGAGGCAAAGCUUUAGGUAUACAUGAGGAUCACCCAUGUAGGAUAUGGUAGGCUUUGCUUACCAGAAGGACAUGUAAAUU	20.5 nM	67.8 nM	–	–
UAUAUAAUUAAGAGCUGGCUCAAAACAUGAGGAUCACCCAUGUAGGAUAUCAGCACGAUAAGUGCUGAGAAGGACAUCCAGCUC	16.9 nM	24.5 nM	–	–
AAAAAGUGAGGAUAUGCGCUGUCCUGUAGACACGAGCAGUCGUAGAAGGCACAUGAGGAUCACCCAUGUUUAAA	27.6 nM	20.2 nM	–	–
UUGUUACAUGAGGAUCACCCAUGUGAGGAUAUGGUUCAGUACUGUCAUGUCGCGUACUCCAGAAGGCACAUGUU	89.7 nM	209 nM	–	–
CAUUAAUUCAUUAUAGUUAUUAUACAGGAUAUGUUACAUGAGGAUCACCCAUGUAUUCAUGGUAAACAGAAGGGUAAUUCAAGU	24.9 nM	22.6 nM	–	–
CAAUAUAGCACAGGAUAUGUCUCGUUUACAUGAGGAUCACCCAUGUCCGAAACAGAAGGGUGACCCGAUAUAGGACGUUGGGUG	–	–	121 nM	28.9 nM
GCGUUCAUGUAGAAGGUACCUACAACAAAUUAUAACCGCUAGACACAUGAGGAUCACCCAUGUUGUAAGGAUAUACAUGAACGC	–	–	25.2 nM	17.1 nM
UUGAGGUGUCAAGGAUAUGCUACCGUUUCGGUAGCAGAAGGUGAUCACAUGAGGAUCACCCAUGUAUGCAUGCGUGAGCGUGCU	–	–	45.6 nM	285 nM
AAGAAGGACGCAGGAUAUCCAGGACCUCCCGCAGGAGAAGGGCGAGACACGUGGAUCACCCAGACAUGAGGAUCACCCAUGUAG	15.6 nM	14.2 nM	–	–
GCAAAGCCUGACAUGAGGAUCACCCAUGUUAGAUUGUUAUGUCAGGAUAUUGUCUAGCAACUAGACAAGAAGGGAUGCUCUGCG	–	–	744 nM	215 nM
CAUGACGAAGGAUAUACAUGAGGAUCACCCAUGUGGUCAUGGAAGUACGUGUUCUCGCGUAGAAGGUUGUAAAA	12.9 nM	13.6 nM	–	–
GAUUCACAUGAGGAUCACCCAUGUGAGGAUAUAGUGCAGGAGGUGGAUGCCCGCCUCUCUAGAAGGCACACGGG	21.9 nM	24.5 nM	–	–
CCGAAUGUCACAGGAUAUGGUCCGGGCUCGCGACCAGAAGGGUGAUCUCACAUGAGGAUCACCCAUGUGUAGGCGUUAGGCUAC	–	–	36.3 nM	260 nM
UUAAAUCAUGUAGGAUAUGCAUGGCGAAGCUACGCAGAAGGACAUGAGGAUCACCCAUGUUAUAGCGUCCGAUUAAGGAUGCAA	91.9 nM	216 nM	–	–
GCGGAACAUGAGGAUCACCCAUGUAUCCCAAAUAUGGACUCACAGGAUAUCCCGAGUUGCCAGUGGGAGAAGGGUGACUCCAGA	–	–	14.2 nM	6.55 nM
ACUGUCCGAGAGAAGGGAACAUGAGGAUCACCCAUGUUACCUCACCCGGUGACGGAACUCCAAGUUCAGGAUAUCUCGAGCGGU	7.09 nM	12.6 nM	–	–
